Laboratory results from ChEMBL document CHEMBL1134326, “C-16 artemisinin derivatives and their antimalarial and cytotoxic activities: syntheses of artemisinin monomers, dimers, trimers, and tetramers by nucleophilic additions to artemisitene” (J Med Chem, 2001).
pEC50, pIC50: −log10 of the molar value.

Legend:
[1] = tested on: BC; assay: Cytotoxicity against BC cells; assay type: functional, cell-based; conditions: Homo sapiens
Method in brief: (§1)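 Colorimetric cytotoxicity assay after Skehan on KB, BC and vero cell lines. Maximum concentration tested 130 µM. Ellipticine was the positive control. IC50 is reported in µM.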

[2] = tested on: KB; assay: Cytotoxicity against KB cells; assay type: functional, cell-based; conditions: Homo sapiens; method in brief: as §1
[3] = tested on: Plasmodium falciparum; assay: Antimalarial activity against Plasmodium falciparum; assay type: functional, organism-based
Method in brief: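 P. falciparum K1 (multidrug-resistant), asexual erythrocytic stage kept in continuous in vitro culture; microculture radioisotope method after Desjardins. EC50 is the concentration giving 50% reduction in parasite growth, measured as [3H]hypoxanthine uptake. Artemisinin and dihydroartemisinin served as standards.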

[4] = tested on: Vero; assay: Cytotoxicity against vero cells.; assay type: functional, cell-based; conditions: Chlorocebus sabaeus; method in brief: as §1
[5] = Therapeutic index (TI) determined as IC50 of vero cells to that of EC50; assay type: cell-based; conditions: plasmodium falciparum, read-out: TI
[6] = tested on: BC; assay: Cytotoxicity against BC cells.; assay type: functional, cell-based; conditions: Homo sapiens; method in brief: as §1
[7] = Cytotoxicity against KB cells.; assay type: functional, cell-based; conditions: Homo sapiens; method in brief: as §1

| SMILES | IA [1] | IA [2] | pEC50 [3] | pIC50 [4] | selectivity ratio [5] | pIC50 [6] | pIC50 [7] |
| --- | --- | --- | --- | --- | --- | --- | --- |
| CCC[C@H]1C(=O)O[C@@H]2O[C@]3(C)CC[C@H]4[C@H](C)CC[C@@H]1[C@@]24OO3 | Cytotoxic | Cytotoxic | 8.20 | < 3.89 | > 2.1 |  |  |
| C[C@@H]1CC[C@H]2C(CCC(=O)c3ccc[nH]3)C(=O)O[C@@H]3O[C@]4(C)CC[C@@H]1[C@]32OO4 (some centres not stated) | Cytotoxic | Cytotoxic | 7.61 | < 3.89 | > 5.2 |  |  |
| CCCC1(CC2C(=O)OC3OC4(C)CCC5C(C)CCC2C35OO4)C(=O)OC2OC3(C)CCC4C(C)CCC1C24OO3 (configuration not stated) | Cytotoxic | Cytotoxic | 8.36 | < 3.89 | > 3 |  |  |
| CC1CCC2C(CSCCCSCC3C(=O)OC4OC5(C)CCC6C(C)CCC3C46OO5)C(=O)OC3OC4(C)CCC1C32OO4 (configuration not stated) |  |  | 7.89 |  |  |  |  |
| CC1CCC2C(CC3(Cc4ccc(F)cc4)C(=O)OC4OC5(C)CCC6C(C)CCC3C46OO5)C(=O)OC3OC4(C)CCC1C32OO4 (configuration not stated) |  |  | 8.64 | 5.96 | 4.8 | 5.13 | 5.11 |
| CC1CCC2C(CCCCCCC3(CC4C(=O)OC5OC6(C)CCC7C(C)CCC4C57OO6)C(=O)OC4OC5(C)CCC6C(C)CCC3C46OO5)C(=O)OC3OC4(C)CCC1C32OO4 (configuration not stated) |  |  | 8.62 | 5.18 | 2.8 | 5.92 | 5.77 |
| CCC[C@@H]1C(=O)O[C@@H]2O[C@]3(C)CC[C@H]4[C@H](C)CC[C@@H]1[C@@]24OO3 | Cytotoxic | Cytotoxic | 7.96 | < 3.89 | > 1.2 |  |  |
| C[C@@H]1CCC2[C@H](CCCCCC[C@@H]3C(=O)O[C@@H]4O[C@@]5(C)CC[C@H]6[C@H](C)CCC3[C@@]46OO5)C(=O)O[C@@H]3O[C@]4(C)CC[C@@H]1C23OO4 (some centres not stated) |  |  | 8.85 | 5.00 | 7.1 | 5.80 | 5.64 |
| C[C@@H]1CCC2[C@H](CCCCCC[C@H]3C(=O)O[C@@H]4O[C@@]5(C)CC[C@H]6[C@H](C)CCC3[C@@]46OO5)C(=O)O[C@@H]3O[C@]4(C)CC[C@@H]1C23OO4 (some centres not stated) |  |  | 7.98 | 5.00 | 9.5 | 5.80 | 5.74 |
| C[C@@H]1CC[C@H]2[C@H](CCCCc3ccccc3)C(=O)O[C@@H]3O[C@]4(C)CC[C@@H]1[C@]32OO4 |  |  | 7.99 | 4.89 | 1.3 | 5.30 | 5.28 |
| C[C@@H]1CC[C@H]2[C@H](Cc3cccc(F)c3)C(=O)O[C@@H]3O[C@]4(C)CC[C@@H]1[C@]32OO4 |  |  | 7.74 | < 3.89 | 7.1 | 4.39 | 4.36 |
| CC1CCC2C(CSCCCCSCC3C(=O)OC4OC5(C)CCC6C(C)CCC3C46OO5)C(=O)OC3OC4(C)CCC1C32OO4 (configuration not stated) |  |  | 8.24 |  |  |  |  |
| COC(=O)C(C)(C)CC1C(=O)O[C@@H]2OC3(C)CC[C@H]4[C@H](C)CC[C@@H]1[C@@]24OO3 (single isomer, unassigned) | Cytotoxic | Cytotoxic | < 7.58 | < 3.89 | > 5 |  |  |
| CCCCCC[C@@H]1C(=O)O[C@@H]2O[C@]3(C)CC[C@H]4[C@H](C)CC[C@@H]1[C@@]24OO3 |  |  | 7.86 | 4.85 | 1 | 5.21 | 5.21 |
| CCCC[C@@H]1C(=O)O[C@@H]2O[C@]3(C)CC[C@H]4[C@H](C)CC[C@@H]1[C@@]24OO3 | Cytotoxic |  | 7.86 | < 3.89 | > 9.4 |  | 4.27 |
| C[C@@H]1CC[C@H]2[C@@H](Cc3ccc(F)cc3)C(=O)O[C@@H]3O[C@]4(C)CC[C@@H]1[C@]32OO4 | Cytotoxic | Cytotoxic | 8.17 | < 3.89 | 1.9 |  |  |
| CC1CCC2C(CCC(=O)c3ccc[nH]3)C(=O)OC3OC4(C)CCC1C32OO4 (configuration not stated) | Cytotoxic | Cytotoxic | 8.06 | < 3.89 | > 1.5 |  |  |
| C[C@@H]1CC[C@H]2[C@H](CCCCCCC[C@@H]3C(=O)O[C@@H]4O[C@@]5(C)CC[C@H]6[C@H](C)CC[C@@H]3[C@@]46OO5)C(=O)O[C@@H]3O[C@@]4(C)CC[C@@H]1[C@]32OO4 |  |  | 8.96 | 5.31 |  | 5.96 | 5.96 |
| CC1CCC2C(CSCCCCCSCC3C(=O)OC4OC5(C)CCC6C(C)CCC3C46OO5)C(=O)OC3OC4(C)CCC1C32OO4 (configuration not stated) |  |  | 7.92 |  |  |  |  |

| SMILES | IA [1] | IA [2] | pEC50 [3] | pIC50 [4] | selectivity ratio [5] | pIC50 [6] | pIC50 [7] |
| --- | --- | --- | --- | --- | --- | --- | --- |
| CCCCC1(CC2C(=O)OC3OC4(C)CCC5C(C)CCC2C35OO4)C(=O)OC2OC3(C)CCC4C(C)CCC1C24OO3 (configuration not stated) | Cytotoxic | Cytotoxic | 8.37 | < 3.89 | > 3 |  |  |
| CCCCC[C@H]1C(=O)O[C@@H]2O[C@]3(C)CC[C@H]4[C@H](C)CC[C@@H]1[C@@]24OO3 | Cytotoxic | Cytotoxic | 8.05 | < 3.89 | > 1.5 |  |  |
| C[C@@H]1CC[C@H]2C(CCC(=O)c3ccccc3)C(=O)O[C@@H]3O[C@]4(C)CC[C@@H]1C32OO4 (some centres not stated) | Cytotoxic | Cytotoxic | 7.89 | < 3.89 | > 1 |  |  |
| C[C@@H]1CC[C@H]2C(C[C@]3(C)C(=O)O[C@@H]4O[C@]5(C)CC[C@H]6[C@H](C)CC[C@@H]3[C@@]46OO5)C(=O)O[C@@H]3O[C@]4(C)CC[C@@H]1C32OO4 (some centres not stated) |  |  | 9.00 | 4.05 | 8.9 | 4.89 | 4.64 |
| CCCCCC[C@H]1C(=O)O[C@@H]2O[C@]3(C)CC[C@H]4[C@H](C)CC[C@@H]1[C@@]24OO3 |  |  | 7.89 | 4.80 | 1.2 | 5.24 | 5.21 |
| CC1CCC2C(CC3(CCCCCCCC4(CC5C(=O)OC6OC7(C)CCC8C(C)CCC5C68OO7)C(=O)OC5OC6(C)CCC7C(C)CCC4C57OO6)C(=O)OC4OC5(C)CCC6C(C)CCC3C46OO5)C(=O)OC3OC4(C)CCC1C32OO4 (configuration not stated) |  |  | < 7.70 | < 4.38 | > 2.1 | 5.02 | 5.27 |
| CC1CCC2C(CSCCSCC3C(=O)OC4OC5(C)CCC6C(C)CCC3C46OO5)C(=O)OC3OC4(C)CCC1C32OO4 (configuration not stated) |  |  | 8.13 |  |  |  |  |
| CCCC[C@H]1C(=O)O[C@@H]2O[C@]3(C)CC[C@H]4[C@H](C)CC[C@@H]1[C@@]24OO3 | Cytotoxic | Cytotoxic | 7.95 | < 3.89 | > 1.2 |  |  |
| CC1CCC2C(CC3(CCCCCCC4(CC5C(=O)OC6OC7(C)CCC8C(C)CCC5C68OO7)C(=O)OC5OC6(C)CCC7C(C)CCC4C57OO6)C(=O)OC4OC5(C)CCC6C(C)CCC3C46OO5)C(=O)OC3OC4(C)CCC1C32OO4 (configuration not stated) |  |  | 8.24 | 5.04 | 1.6 | 5.55 | 5.70 |
| CC1CCC2C(CC3(CCCCc4ccccc4)C(=O)OC4OC5(C)CCC6C(C)CCC3C46OO5)C(=O)OC3OC4(C)CCC1C32OO4 (configuration not stated) |  |  | 8.47 | 5.62 | 7.1 | 5.92 | 5.24 |
| C[C@@H]1CC[C@H]2[C@H](Cc3ccc(F)cc3)C(=O)O[C@@H]3O[C@]4(C)CC[C@@H]1[C@]32OO4 |  |  | 7.89 | 3.92 | 9.3 | 4.39 | 4.46 |
| CC1CCC2C(CC3(Cc4cccc(F)c4)C(=O)OC4OC5(C)CCC6C(C)CCC3C46OO5)C(=O)OC3OC4(C)CCC1C32OO4 (configuration not stated) |  |  | 8.68 | 5.26 | 2.6 | 5.46 | 5.40 |
| C[C@@H]1CC[C@H]2[C@@H](CCCCc3ccccc3)C(=O)O[C@@H]3O[C@]4(C)CC[C@@H]1[C@]32OO4 |  |  | 8.08 | 4.80 | 1.9 | 4.85 | 4.96 |
| CCCCCC1(CC2C(=O)OC3OC4(C)CCC5C(C)CCC2C35OO4)C(=O)OC2OC3(C)CCC4C(C)CCC1C24OO3 (configuration not stated) |  |  | 8.41 | 4.20 | 1.6 | 4.44 | 4.64 |
| CCN(CC)C(=S)SC(CC1C(=O)O[C@@H]2O[C@]3(C)CC[C@H]4[C@H](C)CC[C@@H]1C24OO3)SC(=S)N(CC)CC (some centres not stated) |  |  | 8.72 | 5.18 | 3.5 | 5.62 | 5.60 |
| C[C@@H]1CC[C@H]2[C@H](CCCCCCC[C@H]3C(=O)O[C@@H]4O[C@@]5(C)CC[C@H]6[C@H](C)CC[C@@H]3[C@@]46OO5)C(=O)O[C@@H]3O[C@@]4(C)CC[C@@H]1[C@]32OO4 |  |  | 9.04 | 5.55 | 3.1 | 6.44 | 6.12 |
| CCCCC[C@@H]1C(=O)O[C@@H]2O[C@]3(C)CC[C@H]4[C@H](C)CC[C@@H]1[C@@]24OO3 |  |  | 7.93 | 4.72 | 1.6 | 4.96 | 4.96 |
| CC1CCC2C(CCCCCCCC3(CC4C(=O)OC5OC6(C)CCC7C(C)CCC4C57OO6)C(=O)OC4OC5(C)CCC6C(C)CCC3C46OO5)C(=O)OC3OC4(C)CCC1C32OO4 (configuration not stated) |  |  | 8.51 | 5.00 |  | 5.70 | 5.55 |
